{"source": "paper PMC10824272", "about": "(Biomedicine & pharmacotherapy = Biomedecine & …, 2023)", "key": {"[1]": {"system": "SW480^cld1, SW620 and HCT116 cells", "assay": "Screening of I-6 analogs by anoikis", "assay_type": "cell-based, human", "conditions": "Suppl Fig3", "procedure,_shortened": "(§1)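 Anoikis induced by plating cells on poly-HEMA-coated culture plates. Apoptosis quantified with a cell death detection ELISA. Parental lines were cultured in RPMI with 10% FBS. Claudin-1-overexpressing SW480 and claudin-1-knockdown SW620 derivatives were used.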"}, "[2]": {"target": "T1, claudin-1/Src association (Homo sapiens, UniProt O95832)", "T1 sequence (O95832 1-211)": "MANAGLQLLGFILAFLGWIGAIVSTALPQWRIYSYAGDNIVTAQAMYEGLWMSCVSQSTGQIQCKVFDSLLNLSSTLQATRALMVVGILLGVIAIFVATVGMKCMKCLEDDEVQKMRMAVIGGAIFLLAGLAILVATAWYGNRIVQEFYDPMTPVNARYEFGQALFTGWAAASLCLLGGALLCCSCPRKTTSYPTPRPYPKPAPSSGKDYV", "assay": "Claudin-1 immunoprecipitation / Src immunoblot in SW620 cells", "assay_type": "cell-based", "conditions": "12.5μM and 25μM"}, "[3]": {"target": "T2, mouse claudin-4 (Mus musculus, UniProt O35054)", "T2 sequence (O35054 1-210)": "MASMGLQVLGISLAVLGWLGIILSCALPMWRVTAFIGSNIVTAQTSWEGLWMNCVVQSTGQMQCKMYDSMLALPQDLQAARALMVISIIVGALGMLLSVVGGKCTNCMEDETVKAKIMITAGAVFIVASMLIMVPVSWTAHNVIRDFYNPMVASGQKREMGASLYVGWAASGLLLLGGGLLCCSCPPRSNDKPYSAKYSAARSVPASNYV", "assay": "Microscale thermophoresis", "assay_type": "binding", "conditions": "25 °C, duplicate acquisitions", "procedure,_shortened": "(§2)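 Microscale thermophoresis at 25 °C with 1 μM Cy3-labeled, detergent-purified claudin (human claudin-19, mouse claudin-4 or trypsinized human claudin-1) in HEPES pH 7.4/100 mM NaCl buffer. Test compound dissolved in DMSO and titrated from 135 μM to 4.1 nM. Affinity derived from duplicate acquisitions.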"}, "[4]": {"system": "SW620 cells", "assay": "Transwell matrigel invasion assay", "assay_type": "cell-based, human", "conditions": "PDS-0330 25μM; P < 0.0001 vs control and 20A"}, "[5]": {"system": "SW620 cells", "assay": "Cell viability", "assay_type": "cell-based, human", "procedure,_shortened": "(§3)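 Claudin-1-overexpressing SW480cld1 and SW620 cells grown in RPMI with 10% FBS and exposed for 72 hours to a range of test compound concentrations. Viability measured by PrestoBlue reagent. EC50 calculated from the concentration–viability data.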"}, "[6]": {"system": "SW480^cld1 cells", "assay": "Transwell matrigel invasion assay", "assay_type": "cell-based, human", "conditions": "PDS-0330 25μM; P < 0.0001 vs control and 20A"}, "[7]": {"system": "SW480^cld1 cells", "assay": "Cell viability", "assay_type": "cell-based, human", "procedure,_shortened": "as §3"}, "[8]": {"assay": "Plasma pharmacokinetics in mice", "assay_type": "in vivo", "conditions": "for AUC(0-t) / CL/F / Cmax / Tmax / Vd/F / half-life / AUC(0-inf): both, mouse, plasma, 5 mg/kg; for AUC(0-inf): AUC0−∞, mice", "procedure,_shortened": "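I-6 given as a single 1 mg/kg intravenous dose to C57BL6 mice (n=5), with serial blood sampling. PDS-0330 given at 5 mg/kg by oral gavage or IP, with ~100 μl blood drawn from the maxillary vein at 5, 15, 30 min and 1, 2, 4, 6, 8, 24 h. Plasma levels in ng/ml; non-compartmental parameters.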"}, "[9]": {"system": "SW480 cells", "assay": "Cell viability", "assay_type": "cell-based, human", "conditions": "even at 25μM"}, "[10]": {"system": "SW480^cld1 cells", "assay": "Anoikis-induced apoptosis assay", "assay_type": "cell-based", "conditions": "claudin-1 overexpressed SW480^cld1", "procedure,_shortened": "as §1"}, "[11]": {"target": "T3, human claudin-19 (Homo sapiens, UniProt Q8N6F1)", "T3 sequence (Q8N6F1 1-224)": "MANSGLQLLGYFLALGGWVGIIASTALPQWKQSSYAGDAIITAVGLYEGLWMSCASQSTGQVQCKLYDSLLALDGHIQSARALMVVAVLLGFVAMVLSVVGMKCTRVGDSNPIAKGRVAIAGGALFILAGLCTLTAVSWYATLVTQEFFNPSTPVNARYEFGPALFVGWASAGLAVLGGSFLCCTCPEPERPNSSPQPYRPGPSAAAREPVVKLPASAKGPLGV", "assay": "Microscale thermophoresis", "assay_type": "binding", "conditions": "25 °C, duplicate acquisitions", "procedure,_shortened": "as §2"}, "[12]": {"assay": "Drug toxicity in xenograft mice", "assay_type": "in vivo", "procedure,_shortened": "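Body weight recorded during treatment. BUN determined colorimetrically in plasma and kidney tissue lysate by kit protocol. Mice sacrificed at day 25; AST activity measured in plasma and liver homogenate, followed up to 60 min at regular intervals. n=5 mice/group, means ± SEM.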"}, "[13]": {"assay": "Tissue bio-distribution in mice", "assay_type": "in vivo", "conditions": "mouse, 5 mg/kg"}, "[14]": {"system": "HCT116 cells", "assay": "Anoikis-induced apoptosis assay", "assay_type": "cell-based, human", "conditions": "claudin-1 deficient HCT116"}, "[15]": {"system": "claudin-1 overexpressed PDX tumor", "assay": "Chemo-resistant patient-derived xenograft", "assay_type": "in vivo, athymic nude mice", "procedure,_shortened": "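Chemo-resistant PDX tumor fragments (~2mm3) implanted subcutaneously in 6-week-old athymic nude mice. Once tumors were palpable, dosed once weekly for four weeks (n=5 mice/group), vehicle controls included. Caliper volume from […], tracked over time. Tumor sections stained by IHC for Ki67 and cleaved PARP.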"}, "[16]": {"system": "trypsinized human claudin-1", "assay": "Microscale thermophoresis", "assay_type": "binding", "conditions": "25 °C, at concentrations shown to bind wild-type claudin-1", "procedure,_shortened": "as §2"}, "[17]": {"conditions": "PDS-0330 5mg/kg and 10mg/kg once/week for four weeks"}}, "note": "Where “and” joins values, the source holds several entries; their conditions need not be identical. Equal values may be shown once.", "data": [{"smiles": "O=C(NC(=S)Nc1ccc(-c2nc3ccccc3o2)cc1)c1ccc2ccccc2c1", "note": "[PDS-0330, N-((4-(benzo[d]oxazol-2-yl)phenyl)carbamothioyl)-2-naphthamide]", "values": [{"measurement": "potency in inducing cell death among I-6 analogs", "setting": "[1]", "result": "most potent"}, {"measurement": "association of Src with claudin-1", "setting": "[2]", "result": "significantly interferes"}, {"measurement": "Kd", "setting": "[3]", "result": "92.1 µM and ≥ 100 µM"}, {"measurement": "cell invasion", "setting": "[4]", "result": "significantly inhibited"}, {"measurement": "EC50", "setting": "[5]; Homo sapiens, SW-620, 72 h, read-out: EC50, cell viability", "result": 9.3, "unit": "µM"}, {"measurement": "CI index, % cell survival in combination with 5-FU", "setting": "[5]; PDS-0330 with 5-FU (5μM)", "result": "< 1"}, {"measurement": "effect with oxaliplatin on cell survival", "setting": "[5]; PDS-0330 with oxaliplatin (1μM)", "result": "synergistic effect"}, {"measurement": "cell invasion", "setting": "[6]", "result": "significantly inhibited"}, {"measurement": "EC50", "setting": "[7]; Homo sapiens, 72 h, read-out: EC50, cell viability", "result": 8.4, "unit": "µM"}, {"measurement": "CI index, % cell survival in combination with 5-FU", "setting": "[7]; PDS-0330 with 5-FU (5μM)", "result": "< 1"}, {"measurement": "mouse behavior or weight", "setting": "[8]; 24 hours after a single PO and IP injection (5 mg/kg), data not shown", "result": "no change"}, {"measurement": "AUC(0-t)", "setting": "[8]; ip", "result": 422, "unit": "ng·h/mL"}, {"measurement": "CL/F", "setting": "[8]; ip", "result": 245, "unit": "mL/min/kg"}, {"measurement": "Cmax", "setting": "[8]; ip", "result": 59.3, "unit": "ng/mL"}, {"measurement": "Tmax", "setting": "[8]; ip", "result": 2.8, "unit": "h"}, {"measurement": "Vd/F", "setting": "[8]; ip", "result": 126, "unit": "L/kg"}, {"measurement": "half-life", "setting": "[8]; ip", "result": 5.5, "unit": "h"}, {"measurement": "AUC(0-inf)", "setting": "[8]; ip, PDS-0330 IP 5mg/kg", "result": 442, "unit": "ng·h/mL"}, {"measurement": "AUC(0-t)", "setting": "[8]; po", "result": 53.4, "unit": "ng·h/mL"}, {"measurement": "CL/F", "setting": "[8]; po", "result": 1190, "unit": "mL/min/kg"}, {"measurement": "Cmax", "setting": "[8]; po", "result": 30.8, "unit": "ng/mL"}, {"measurement": "Tmax", "setting": "[8]; po", "result": 0.4, "unit": "h"}, {"measurement": "Vd/F", "setting": "[8]; po", "result": 1100, "unit": "L/kg"}, {"measurement": "half-life", "setting": "[8]; po", "result": 14.5, "unit": "h"}, {"measurement": "AUC(0-inf)", "setting": "[8]; po, PDS-0330 PO 5mg/kg", "result": 86, "unit": "ng·h/mL"}, {"measurement": "impact on SW480 cells", "setting": "[9]", "result": "no significant impact"}, {"measurement": "resistance to anoikis", "setting": "[10]", "result": "dramatically reduced the resistance to anoikis"}, {"measurement": "Kd", "setting": "[11]", "result": "157 µM and ≥ 100 µM"}, {"measurement": "body weight among groups at the end of treatment", "setting": "[12]; PDS-0330 5mg/Kg and 10mg/Kg, SW620 and SW480^cld1 implanted mice", "result": "no statistically significant differences"}, {"measurement": "urea nitrogen (BUN) level", "setting": "[12]; kidney tissue and plasma of treated mice", "result": "not affected"}, {"measurement": "aspartate transaminase (AST) levels", "setting": "[12]; plasma and liver homogenate, day 25", "result": "not affected"}, {"measurement": "concentration at 2 h", "setting": "[13]; both, liver, ip", "result": 277, "unit": "ng/g"}, {"measurement": "concentration at 8 h", "setting": "[13]; both, liver, ip", "result": 807, "unit": "ng/g"}, {"measurement": "concentration at 2 h", "setting": "[13]; both, liver, po", "result": 17, "unit": "ng/g"}, {"measurement": "concentration at 8 h", "setting": "[13]; both, liver, po", "result": 5.8, "unit": "ng/g"}, {"measurement": "concentration at 24 h", "setting": "[13]; both, liver, po", "result": 10.5, "unit": "ng/g"}, {"measurement": "concentration at 24 h", "setting": "[13]; both, lungs, ip", "result": 93.7, "unit": "ng/g"}, {"measurement": "concentration at 24 h", "setting": "[13]; both, lungs, po", "result": 519, "unit": "ng/g"}, {"measurement": "concentration at 24 h", "setting": "[13]; liver, ip", "result": 407, "unit": "ng/g"}, {"measurement": "concentration at 2 h", "setting": "[13]; lungs, ip", "result": 338, "unit": "ng/g"}, {"measurement": "concentration at 8 h", "setting": "[13]; lungs, ip", "result": 76.9, "unit": "ng/g"}, {"measurement": "concentration at 2 h", "setting": "[13]; lungs, po", "result": 5, "unit": "ng/g"}, {"measurement": "concentration at 8 h", "setting": "[13]; lungs, po", "result": 473, "unit": "ng/g"}, {"measurement": "resistance to anoikis", "setting": "[14]", "result": "not affecting"}, {"measurement": "apoptosis in tumors (cleaved PARP, Bcl-xL, survivin)", "setting": "[15]; PDS-0330 5mg/kg and 10mg/kg", "result": "increase in apoptosis"}, {"measurement": "proliferation in tumors (Ki67)", "setting": "[15]; PDS-0330 5mg/kg and 10mg/kg", "result": "decreased proliferation"}, {"measurement": "mean tumor volume and tumor weight", "setting": "[15]; [17]", "result": "significantly reduced"}, {"measurement": "primary tumor growth", "setting": "[15]; [17]", "result": "reduced primary tumor growth in a statistically significant manner"}, {"measurement": "binding to trypsinized and labeled claudin-1", "setting": "[16]", "result": "no detectable binding"}]}]}
